Assay outcomes: PubChem BioAssay, several laboratories
This is a sample that favours compounds with a hit; in the whole collection about 8.7% have one here.
Ecoli WT expand: blocks growth of wild type E. coli BW25113; OD600 absorbance; growth inhibition, % at 100 µM; 98,000 compounds, 0.15% hits;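 active = growth inhibition above about 50% at one test dose, limit read from the data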;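 note: growth measured after 20 h incubation at 37 °C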
Cav3 T inh: human Cav3.2 channel inhibition, primary screen | 100,000 compounds, 4% hits | Cav3.2-expressing cells, Fluo-4 calcium fluorescence FDSS; stronger effect = lower value | O95180 | B-score at 10 µM;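 active = single-dose well whose peak fluorescence ratio is a statistical outlier from its plate by either plate-standardised score or position-corrected B-score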
Pyk2 oligo antag: blocks oligomerization of human Pyk2 in cells | Q14289 | Q293 cells, Pyk2 FERM NanoBiT luminescence; stronger effect = lower value | z-score (the deposit names both 25 µM and 10 µM) | 99,000 compounds, 0.83% hits | AID 1347419;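 active = Z-score of -3 or lower, scaled per plate to the spread of control and sample wells; inactive = z-score above -3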;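 note: negative z-score means lost luminescence so less FERM oligomerization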
PostGolgi yeast: growth inhibition of a yeast mutant, post-Golgi transport screen | post-Golgi transport phenotypic cell assay | inhibition, % at 10 µM | 98,000 compounds, 0.9% hits | AID 739;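 note: yeast cells grown in 1536-well plates; yeast grown about 18 h at 30C before absorbance read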
tolC growth inh: growth inhibitors of E. coli BW25113 tolC mutant | AID 573 | OD615 | 65,000 compounds, 2.2% hits | growth inhibition, % at 10 µM (by protocol);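 active = growth inhibition at or above a cutoff equal to the mean over every tested compound plus 3 SD, cut at about 60% in these data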;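 note: growth measured after 20 h incubation at 37 °C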
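signal = optical density read at 615 nm | test system = E. coli ΔtolC::kan strain BW25113 | timing = 20 h compound exposure of bacteria at 37 °C | buffer or medium = LB medium plus 50 µg/mL kanamycin | compound dosing = 10 µM final, single dose | evaluation = % inhibition of E. coli growth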
PostGolgi ctrl: growth of the yeast control strain, post-Golgi counter-screen; 98,000 compounds, 5% hits; inhibition, % at 10 µM; efflux-deficient yeast background strain, growth absorbance A615, 16 h; AID 738
Large screens that a line does not name were inactive. Cut-off read from the data, not from the text of the source, unless noted: active = inhibition above about 30%; inactive = the rest.

CCNc1nc(SCc2ccccc2)nc(N2CCOCC2)n1	Cav3 T inh -4.9, tolC growth inh 66
O=c1cc(N2CCCCC2)c(-c2ccccc2)nn1Cc1ccccc1Cl	PostGolgi ctrl 44 (no result: Cav3 T inh, tolC growth inh)
COc1ccc(C(=O)OCC(=O)NCc2ccco2)cc1S(=O)(=O)N1CCN(c2cccc(Cl)c2)CC1	Cav3 T inh -7.4 (no result: tolC growth inh)
O=C1c2ccccc2CC1(Cc1ccccc1)Cc1ccccc1	none (no result: Ecoli WT expand, PostGolgi yeast, tolC growth inh, PostGolgi ctrl)
COc1ccc(C(C(=O)NC2CCCCC2)N(Cc2cccs2)C(=O)Cc2c[nH]c3ccccc23)cc1 (configuration not stated)	Cav3 T inh -6.4 (no result: tolC growth inh)
C=CC[N+](C)(C)C/C(Cl)=C(\Cl)c1ccccc1	none (no result: tolC growth inh)
O=C(c1cc2nc(-c3ccco3)cc(C(F)(F)F)n2n1)N1CCN(Cc2ccccc2)CC1	none (no result: tolC growth inh)
Cc1nnsc1NC(=O)OCC(C)(C)C	none (no result: tolC growth inh)
COc1cccc(CNCc2ccc(SC)cc2)c1OC	none (no result: tolC growth inh)
O=C(N/N=C/c1ccncc1)c1ccccc1	none (no result: tolC growth inh)
Cc1cc(C)nc(N2CCC(C(=O)Nc3ccc(Oc4ccccc4)cc3)CC2)n1	none
CC(C)c1nc(SCC(=O)Nc2nc3c(s2)CCCC3)c2ccccc2n1	PostGolgi ctrl 39 (no result: tolC growth inh)
O=C(NCc1nc2ccccc2[nH]1)c1cccc(S(=O)(=O)N2CCCC2)c1	none (no result: Cav3 T inh, tolC growth inh)
N#Cc1cn(Cc2ccccc2)c2ccccc12	tolC growth inh 71.4
Cc1[nH]nc2c1C(c1ccc(-c3ccccc3C#N)o1)C(C#N)=C(N)O2 (configuration not stated)	Cav3 T inh -4.4
Cc1cccc2cc(C(c3nnnn3CC3CCCO3)N3CCc4ccccc4C3)c(=O)[nH]c12 (configuration not stated)	tolC growth inh 69 (no result: Cav3 T inh, Pyk2 oligo antag)
Cc1c(NS(=O)(=O)c2cccc(C(=O)NCc3ccc(Cl)cc3)c2)c(=O)n(-c2ccccc2)n1C	PostGolgi ctrl 31 (no result: tolC growth inh)
CCCS(=O)(=O)N1CCC(C(=O)NCCCOCC)CC1	none
N#Cc1nc(Cc2ccccc2)oc1NCc1ccccc1Cl	tolC growth inh 93, PostGolgi ctrl 46 (no result: Cav3 T inh)
CCOC(=O)CNC(c1ccccc1)c1cc(Br)ccc1NC(=O)OCC (configuration not stated)	Cav3 T inh -5.9 (no result: tolC growth inh)
O=C(NCc1ccc2c(c1)OCO2)C1CCCN1C(=O)Nc1ccccc1 (configuration not stated)	PostGolgi yeast 33.2
COc1ccc(CN(Cc2cccnc2)S(=O)(=O)c2ccc(-n3cnnn3)c(C)c2)cc1OC	none (no result: tolC growth inh)
COc1cc2c3nnc(-c4ccc(F)cc4)c-3cn(Cc3ccc(C)cc3)c2cc1OC	Cav3 T inh -5.8 (no result: Pyk2 oligo antag, tolC growth inh)
Cc1ccc(-c2nc(C#N)c(NCCc3ccccn3)o2)cc1	PostGolgi ctrl 32.8
CCOc1ccccc1C(=O)Nc1cc(OC)ccc1OC	PostGolgi ctrl 47.2
COc1ccccc1C(=O)Nc1sc2c(c1C(=O)NCc1ccco1)CCCC2	none (no result: tolC growth inh)
CC(=O)c1ccc(N(C(=O)Cc2c[nH]c3ccccc23)C(C(=O)NC2CCCCC2)c2cccs2)cc1 (configuration not stated)	none (no result: Cav3 T inh, tolC growth inh)
COC1(OC)C=CC(=O)C=C1NC(=O)c1ccccc1OC(C)=O	none (no result: Ecoli WT expand, Pyk2 oligo antag, PostGolgi yeast, tolC growth inh, PostGolgi ctrl)
Cc1nnc(NC(=O)c2sc3ccccc3c2Cl)s1	PostGolgi ctrl 54
O=C(NC1CC2CCC1C2)C1COc2ccccc2O1 (configuration not stated)	PostGolgi ctrl 31
O=c1cc(N2CCCCC2)c(-c2ccccc2)nn1Cc1ccc(Cl)cc1Cl	none (no result: tolC growth inh)
CC(C)(C)n1nnnc1C(c1ccc(F)cc1)N(Cc1ccc(F)cc1)Cc1ccco1 (configuration not stated)	Cav3 T inh -6.3 (no result: tolC growth inh)
O=C(O)C1C2C=CC(C2)C1C(=O)Nc1ccc(C(=O)N2CCCCC2)cc1 (configuration not stated)	none (no result: Cav3 T inh)
CS(=O)(=O)N(CCc1ccccc1)CC(=O)NCc1ccccn1	none
Nc1c2c(nc3ccn(Cc4ccccc4)c(=O)c13)CCC2	PostGolgi ctrl 44.5
CCOc1ccc(N(C(C)C(=O)NC(C)CC)S(C)(=O)=O)cc1 (configuration not stated)	none (no result: tolC growth inh)
O=C(Nc1ccc2c(c1)CCC2)C1COc2ccccc2O1 (configuration not stated)	tolC growth inh 100
Cc1cc(-c2ccccc2)nc(N(C)NC(=O)c2c(F)cccc2F)c1S(C)(=O)=O	PostGolgi ctrl 30.3 (no result: tolC growth inh)
O=C(Nc1ccc(CN2CCOCC2)cc1)c1cc2ccccc2oc1=O	none (no result: Ecoli WT expand, Cav3 T inh, Pyk2 oligo antag, PostGolgi yeast, PostGolgi ctrl)
O=C(NC(NC(=O)c1ccccc1)c1ccccc1)c1ccccc1	none (no result: tolC growth inh)
CCC(C(=O)OC)n1cnc2c(cnn2-c2ccc(Cl)cc2)c1=O (configuration not stated)	PostGolgi ctrl 40.8
CCOC(=O)c1cc2nc(-c3ccco3)cc(C(F)(F)F)n2n1	none (no result: Ecoli WT expand, PostGolgi yeast, tolC growth inh, PostGolgi ctrl)
CCOc1ccc(S(=O)(=O)Nc2ccc(F)cc2)c(C)c1C	Cav3 T inh -4.7, PostGolgi ctrl 54.9 (no result: tolC growth inh)
O=C(CN(Cc1ccc2c(c1)OCO2)C(=O)CSc1nc2ccccc2o1)NC1CCCCC1	Cav3 T inh -3.9, tolC growth inh 100
Cc1cc(C)c(N2CCN(S(=O)(=O)N3CCCCCC3)CC2)c(C)c1	none
CC1CC(N(C(=O)c2ccc(Cl)cc2)c2ccccc2)c2ccccc2N1C(=O)c1ccco1 (configuration not stated)	Cav3 T inh -5.7 (no result: tolC growth inh)
NNC(=O)CN1C(c2ccc(Cl)cc2)=Nc2ccc(Br)cc2C1c1ccccc1 (configuration not stated)	Cav3 T inh -9.9, Pyk2 oligo antag -3.4 (no result: tolC growth inh)
O=[N+]([O-])c1ccc(/C=N/Nc2nc(N3CCCCC3)nc(N3CCCCC3)n2)o1	PostGolgi ctrl 49 (no result: tolC growth inh)
C=CCSc1n[nH]c(-c2ccc(OCCC)cc2)n1	none
Cc1cccc2cc(CN(CCCO)C(=O)Nc3cccc(Cl)c3)c(=O)[nH]c12	none
Cc1cccc(C)c1NC(=O)C(NC=O)c1ccccc1Cl (configuration not stated)	PostGolgi ctrl 31 (no result: tolC growth inh)
Cc1nn(-c2ccccc2)c2[nH]c(=O)c(CNc3ccc4c(c3)OCCO4)cc12	none
S=C(NCCSCc1ccc(Cl)cc1)Nc1ccccc1	none (no result: Cav3 T inh, tolC growth inh)
Cc1ccc(-c2nc3cccnc3o2)cc1NC(=O)COc1ccc(C(C)(C)C)cc1	PostGolgi ctrl 42.5 (no result: tolC growth inh)
Cc1ccccc1N1CCN(c2ncnc3c2cnn3Cc2ccc(Cl)cc2)CC1	Cav3 T inh -4.63
C=CCn1c(SCC(=O)c2cccs2)nc2sc(CC)cc2c1=O	Pyk2 oligo antag -3.2
Cc1nc2ccccc2n1CC(=O)N/N=C\C=C\c1ccccc1	none (no result: tolC growth inh)
CCCOC(=O)c1c(NC(=O)CSc2nc(-c3ccco3)cc(C(F)(F)F)n2)sc(C(=O)OC)c1C	Cav3 T inh -5.2 (no result: tolC growth inh)
Cc1cccc(C(=O)NN(C)c2nc(-c3ccccc3)nnc2C(F)(F)F)c1	none (no result: tolC growth inh)
O=C(NCC(=O)N(Cc1cccs1)C(C(=O)NC1CCCC1)c1ccncc1)c1ccco1 (configuration not stated)	none (no result: tolC growth inh)
Cc1ccc(C(=O)NNC(=O)C2CCN(Cc3ccccc3)CC2)cc1	none (no result: Cav3 T inh, tolC growth inh)
COc1ccc(-n2cnc3cc(NS(=O)(=O)c4ccc(C)cc4)ccc32)cc1	none (no result: tolC growth inh)
